These results are taken from PubChem BioAssay.

Assay [1] is described as follows: inhibitors of TNFa-induced NFkB p65 translocation, primary screen, imaging, HUVEC, MLSMR starter and 10KST1 sets (AID 438;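 active means inhibition above 20% together with a positive visual image hit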;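 further: compound added about 3h40 before a 20 min TNFalpha stimulation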;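 on inhibition: signal is the nuclear over cytoplasmic p65 intensity ratio per well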). The following applies: HUVEC TNFa-induced p65 nuclear translocation; cell count: measured here: nuclei count (cytotoxicity indicator), at 2.08 µM; inhibition: at 2 µM, stronger effect = higher value, 0% TNFa-plus-vehicle, 100% no-TNFa wells.
A short description of assay [2]: reduction of polyQ htt aggregates in cells – imaging, exon1htt(103Q)mCFP cells, high-content imaging, primary screen (AID 483).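 Further: compound exposure lasted 3 days before fixation.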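 On nuclei count: percent of the per-plate median nuclei count of sample wells.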 The conditions noted are these: exon1htt(103Q)mCFP cell line, aggregate imaging, at 2 µM; inhibition of aggregation: stronger effect = higher value; nuclei count: measured here: cell count, toxicity.
Assay [3] can be described thus: endothelial E-selectin expression blockers – imaging, HUVEC, immunofluorescence, MLSMR starter and 10KST1 sets, primary screen (AID 487;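 active means visually confirmed hit in the image check and inhibition above 20%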;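 on inhibition: signal is fraction of cell area covered by stained E-selectin grains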;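 on nuclei count: 100% = median nuclei count of all wells on the same plate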). The following applies: HUVEC TNFalpha-induced E-selectin immunofluorescence imaging, at 2 µM; inhibition: stronger effect = higher value; nuclei count: measured here: cell number, toxicity.
Assay [4] concerns the target Voltage-gated potassium channel subunit beta-2 (Rattus norvegicus) (UniProt P62483). The experiment in a line: inhibitors of rat Kvbeta2 reductase activity – biochemical, NADPH fluorescence, primary screen (AID 622;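 active means fluorescence slope higher than the sample average by over 3 SD, cut at about -0.22 in these data, passing the limit was not always enough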;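 further: slope of raw intensity against log time taken from 70 to 1610 s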). The conditions noted are these: recombinant KvBeta, 4-cyanobenzaldehyde reduction, at 10 µM, stronger effect = higher value.
The target is the same in assay [5]. The experiment in a line: enhancers of rat Kvbeta2 NADPH turnover – biochemical, NADPH fluorescence, primary screen (AID 623;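 active means NADPH fluorescence slope more negative than the mean of all samples by about 3 SD, 99.7% confidence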;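 further: fluorescence intensity change per second fitted from 20 to 320 s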). The conditions noted are these: Recombinant KvBeta, NADPH fluorescence decrease slope, 10 min; at 10 µM; stronger effect = lower value.
For assay [6], the target named is Muscarinic acetylcholine receptor M4 (Homo sapiens) (UniProt P08173). The experiment in a line: M4-linked GIRK flux change, two-sided – cell-based, HEK293 M4/GIRK, thallium flux, BTC-AM, M4 allosteric agonist project, primary screen (AID 625;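 active means fluorescence slope after compound addition differing from the mean of all tested samples at 99.7% confidence, mostly higher but some lower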;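 further: thallium influx through GIRK channels coupled to M4 in HEK293 cells with BTC-AM dye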). The conditions noted are these: at 10 µM, actives lie on both sides. The method in brief:
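Assay system: HEK293 cells with M4 receptor and GIRK channels / Controls: carbachol and DMSO controls / Schedule: 1 h dye loading, 2 min kinetic read / Technique: kinetic fluorescence with BTC-AM dye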

Assay [7] is described as follows: blockers of RIG-like receptor reporter activation – cell-based, Sendai virus stimulus, luciferase, 10K MLSCN set, TLR/RLR signaling modifier project, primary screen (AID 602276;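 active means inhibition at or above 50% at 10 µM; inactive means inhibition below 50%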;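 further: firefly luciferase from ISG56 promoter only with Renilla not read in this screen; 0% = Sendai virus plus DMSO and 100% = medium plus DMSO without virus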). The following applies: HEK293 RL24 IRF3 luciferase reporter, at 10 µM, stronger effect = higher value. For orientation: Reporter assays use an easily measured gene product as a stand-in for the process of interest.

The nature of assay [8]: TLR3 IRF3 reporter activation blockers – cell-based, poly I:C stimulus, luciferase, 10K MLSCN set, primary screen (AID 602277;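 active means inhibition of the reporter signal at or above 50%; inactive means inhibition below 50%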). The conditions noted are these: HEK293-TLR3 RL24 IRF3 luciferase reporter, at 10 µM, stronger effect = higher value.

Each structure is given as a SMILES string. The source made the active and inactive calls.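 How the source made its calls, unless noted: active means visual image review flags a hit and inhibition of aggregation exceeds 20%; inconclusive means visual hit but inhibition at or below 20%; inactive means no hit on visual image review.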

Sequence of Muscarinic acetylcholine receptor M4 (Homo sapiens) (P08173 whole entry, looked up): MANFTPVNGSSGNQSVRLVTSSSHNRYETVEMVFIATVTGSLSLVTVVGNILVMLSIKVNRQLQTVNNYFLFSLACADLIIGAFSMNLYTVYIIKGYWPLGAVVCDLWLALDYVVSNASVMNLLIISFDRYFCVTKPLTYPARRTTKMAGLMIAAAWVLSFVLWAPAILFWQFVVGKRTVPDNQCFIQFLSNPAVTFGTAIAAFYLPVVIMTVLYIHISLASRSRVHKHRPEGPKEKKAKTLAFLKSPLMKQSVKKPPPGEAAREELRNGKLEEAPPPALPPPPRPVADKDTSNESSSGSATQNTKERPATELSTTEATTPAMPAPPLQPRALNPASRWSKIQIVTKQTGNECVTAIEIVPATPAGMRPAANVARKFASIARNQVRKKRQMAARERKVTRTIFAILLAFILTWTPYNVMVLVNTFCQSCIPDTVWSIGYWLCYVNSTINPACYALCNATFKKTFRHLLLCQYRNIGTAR
Sequence of Voltage-gated potassium channel subunit beta-2 (Rattus norvegicus) (P62483 whole entry, looked up): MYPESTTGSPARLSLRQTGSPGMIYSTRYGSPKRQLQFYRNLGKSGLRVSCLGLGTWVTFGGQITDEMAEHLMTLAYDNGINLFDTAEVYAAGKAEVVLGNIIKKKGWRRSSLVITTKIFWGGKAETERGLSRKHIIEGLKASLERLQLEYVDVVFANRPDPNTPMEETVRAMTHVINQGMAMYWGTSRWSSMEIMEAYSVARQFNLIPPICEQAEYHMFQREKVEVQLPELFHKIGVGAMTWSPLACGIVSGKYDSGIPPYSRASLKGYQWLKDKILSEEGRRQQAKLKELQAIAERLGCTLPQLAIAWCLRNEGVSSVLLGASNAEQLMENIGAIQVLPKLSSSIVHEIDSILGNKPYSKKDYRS

The term inhibition denotes the change of the read-out against control, counted positive when it falls. Consider `CCCS(=O)(=O)N1CCC(C(=O)N2CCCC2)CC1`, for which, in assay [1], the cell count came to 657. The inhibition in assay [1] was -9.9% (inactive); in assay [3], -70.4% (inactive); in assay [7], 18.9% (inactive); in assay [8], 8.55% (inactive). Moreover, in assay [2], the inhibition of aggregation was -6.5% (inactive). Besides, the nuclei count in assay [2] amounted to 96.1%; in assay [3], 107%. Moreover, the results for the fluorescence slope in assay [4] and in assay [6] were -0.611 (inactive) and 0.00435 (inactive), respectively. In addition, the NADPH fluorescence slope in assay [5] is -8.1e-06 (inactive).
With `Cc1cc(=O)n(CC(C)C)c(O)c1C#N`, the cell count in assay [1] worked out at 432. The inhibition in assay [1] was 1.5% (inactive); in assay [3] it was -11.8% (inactive); in assay [7] it was 13% (inactive); in assay [8], -7.21% (inactive). Besides, the inhibition of aggregation in assay [2] was 9.1% (inactive). In addition, the nuclei count in assay [2] worked out at 94.3%; in assay [3], 109%. Moreover, the fluorescence slope was -0.581 (inactive) in assay [4] and 0.00407 (inactive) in assay [6]. Moreover, the NADPH fluorescence slope in assay [5] is -3.7e-05 (inactive).
`CCC1C(=O)n2nc(-c3ccccc3)cc2N=C1C` (centres undefined): the cell count in assay [1] came to 330. In addition, the inhibition in assay [1] was 0% (inactive); in assay [3] it was -4.1% (inactive); in assay [7], -22% (inactive); in assay [8], -37% (inactive). Also, the inhibition of aggregation in assay [2] is -7.3% (inactive). Moreover, the nuclei count in assay [2] is 102%; in assay [3] it was 114%. The fluorescence slope in assay [4] was -0.506 (inactive); in assay [6] it was 0.006 (inactive). Besides, the NADPH fluorescence slope in assay [5] is -4.6e-05 (inactive).
Take `Cc1c(C(=O)O)sc2nc3n(c(=O)c12)CCC(C)CC3` (centres undefined): the cell count in assay [1] was found to be 621. Moreover, the inhibition in assay [1] is -10.5% (inactive); in assay [3] it was -29.1% (inactive); in assay [7], 6.81% (inactive); in assay [8], 11.1% (inactive). In assay [2], the inhibition of aggregation is -7.7% (inactive). For the same compound, the nuclei count in assay [2] turned out to be 113%; in assay [3], 110%. Also, the fluorescence slope in assay [4] was -0.442 (inactive); in assay [6], 0.00587 (inactive). The NADPH fluorescence slope in assay [5] was 6.7e-05 (inactive).
Take `CCCC(=O)Nc1ccccc1NC(=O)CCC`: the cell count in assay [1] came out at 353. Moreover, the inhibition in assay [1] was -5.6% (inactive); in assay [3], -23.8% (inactive); in assay [7], 14.4% (inactive); in assay [8], 15.4% (inactive). Further, the inhibition of aggregation in assay [2] was -10.5% (inactive). In addition, the figures for the nuclei count in assay [2] and in assay [3] were 103% and 109%, respectively. Besides, the fluorescence slope in assay [4] was -0.434 (inactive); in assay [6] it was 0.00516 (inactive). Further, in assay [5], the NADPH fluorescence slope is -6e-05 (inactive).
Turning to `C=CCn1cnc2c(NCc3ccccc3)ncnc21`, the cell count in assay [1] came to 387. Also, the inhibition in assay [1] is -13.3% (inactive); in assay [3], 20.4% (inactive); in assay [7], -54.3% (inactive); in assay [8], -89% (inactive). Moreover, the inhibition of aggregation in assay [2] is 3% (inactive). Further, the results for the nuclei count in assay [2] and in assay [3] were 98.8% and 142%, respectively. In addition, the fluorescence slope is -0.587 (inactive) in assay [4] and 0.00713 (inactive) in assay [6]. Moreover, the NADPH fluorescence slope in assay [5] is 3.1e-05 (inactive).
Regarding `Cc1ccc(-n2c(Cc3cccn3C)nnc2SCC(=O)NCc2ccc3c(c2)OCO3)cc1`, the cell count in assay [1] was 567. Also, the inhibition was -12.9% (inactive) in assay [1], -53.4% (inactive) in assay [3], 18.7% (inactive) in assay [7] and 26.7% (inactive) in assay [8]. Also, in assay [2], the inhibition of aggregation is -10.3% (inactive). The results for the nuclei count in assay [2] and in assay [3] were 103% and 82.3%, respectively. Moreover, the fluorescence slope in assay [4] was -0.419 (inactive); in assay [6] it was 0.00714 (inactive). The NADPH fluorescence slope in assay [5] was 2.3e-05 (inactive).
Turning to `CC(c1ccco1)N(C(=O)COc1ccc(Cl)cc1Cl)c1ccccn1` (centres undefined), in assay [1], the cell count was found to be 720. Also, the inhibition in assay [1] was 2.4% (inactive); in assay [3] it was -108% (inactive); in assay [7], 2.26% (inactive); in assay [8], -73.7% (inactive). Moreover, the inhibition of aggregation in assay [2] was -4.8% (inactive). Besides, the nuclei count in assay [2] turned out to be 96%; in assay [3], 119%. Moreover, the fluorescence slope in assay [4] was -0.466 (inactive); in assay [6] it was 0.00469 (inactive). Also, in assay [5], the NADPH fluorescence slope is -6.4e-05 (inactive).
On to `N#Cc1c(/N=C/c2ccco2)sc2c1CCC2`, for which the cell count in assay [1] was 657. Further, the inhibition in assay [1] is 11.9% (inactive); in assay [3] it was -12.4% (inactive); in assay [7] it was -16.4% (inactive); in assay [8] it was -42.7% (inactive). Besides, the inhibition of aggregation in assay [2] was 0.6% (inactive). Further, the results for the nuclei count in assay [2] and in assay [3] were 105% and 104%, respectively. The figures for the fluorescence slope in assay [4] and in assay [6] were -0.507 (inactive) and 0.00356 (inactive), respectively. Besides, the NADPH fluorescence slope in assay [5] was -0.000202 (inactive).
With `CC(C)C(=O)Nc1cccc(NC(=O)c2cccnc2)c1`, the cell count in assay [1] worked out at 311. Also, the inhibition in assay [1] was 7.2% (inactive); in assay [3], -167% (inactive); in assay [7] it was -7.88% (inactive); in assay [8], -11.4% (inactive). Further, in assay [2], the inhibition of aggregation is -20.9% (inactive). Further, the nuclei count in assay [2] is 95.6%; in assay [3] it was 104%. In addition, the fluorescence slope in assay [4] was -0.611 (inactive); in assay [6] it was 0.00325 (inactive). Besides, the NADPH fluorescence slope in assay [5] was 7.6e-06 (inactive).
Regarding `N#Cc1nc(-c2ccc(Cl)cc2)oc1NCCc1ccccn1`, the cell count in assay [1] amounted to 238. The inhibition in assay [1] was 18.4% (inactive); in assay [3], -40.5% (inactive); in assay [7] it was 24.4% (inactive); in assay [8], -35% (inactive). Besides, the inhibition of aggregation in assay [2] is -7.2% (inactive). For the same compound, the results for the nuclei count in assay [2] and in assay [3] were 107% and 97.9%, respectively. For the same compound, the fluorescence slope is -0.59 (inactive) in assay [4] and 0.00656 (inactive) in assay [6]. Also, the NADPH fluorescence slope in assay [5] is -2.8e-06 (inactive).
As to `CCN(CC)S(=O)(=O)c1ccc(N2CCCC2)c(C(=O)OCC(=O)/C(C#N)=C(\C)N)c1`, the cell count in assay [1] was found to be 560. For the same compound, the inhibition in assay [1] is -16% (inactive); in assay [3], 8.4% (inactive); in assay [7], 15.9% (inactive); in assay [8], 24.1% (inactive). Also, the inhibition of aggregation in assay [2] was 6.5% (inactive). The values for the nuclei count in assay [2] and in assay [3] were 98.3% and 101%, respectively. In addition, the fluorescence slope in assay [4] is -0.428 (inactive); in assay [6], 0.00583 (inactive). Moreover, the NADPH fluorescence slope in assay [5] is 6.6e-05 (inactive).
Turning to `Cc1cccc(-n2c(Cc3cc(=O)[nH]c(=O)[nH]3)nnc2SCC(=O)NCc2ccco2)c1`, the cell count in assay [1] was 400. Further, the inhibition in assay [1] is -4% (inactive); in assay [3] it was -15.1% (inactive); in assay [7], 12.7% (inactive); in assay [8], 7.93% (inactive). Besides, the inhibition of aggregation in assay [2] is -21.7% (inactive). The nuclei count in assay [2] turned out to be 90%; in assay [3], 101%. The fluorescence slope is -0.529 (inactive) in assay [4] and 0.00455 (inactive) in assay [6]. In addition, the NADPH fluorescence slope in assay [5] is -4.9e-05 (inactive).
As for `CCc1cc2ccc(C)cc2nc1SCC(=O)N1CCN(C(=O)c2ccco2)CC1`, the cell count in assay [1] turned out to be 431. Besides, the inhibition is 4.8% (inactive) in assay [1], -49.1% (inactive) in assay [3], 11.9% (inactive) in assay [7] and 5.95% (inactive) in assay [8]. Further, the inhibition of aggregation in assay [2] was 15.4% (inactive). In addition, the nuclei count in assay [2] is 106%; in assay [3], 119%. Also, the fluorescence slope was -0.504 (inactive) in assay [4] and 0.00487 (inactive) in assay [6]. Besides, the NADPH fluorescence slope in assay [5] was -0.000145 (inactive).
